Results from different studies.
Compare with care: the assays were run in different laboratories.
Target: Ephrin type-A receptor 7 (EPHA7, Homo sapiens, UniProt Q15375)

| SMILES | test | conditions | remaining binding [%] |
| --- | --- | --- | --- |
| COc1cnc(Nc2cccc(S(N)(=O)=O)c2)nc1N1CCN(c2ccccc2)CC1 | binding, competition with immobilised ligand | 1 µM | 86 |
| O=C(NCCCN1CCOCC1)c1ccc(Nc2ncc(Cl)c(-c3ccc(Cl)s3)n2)cc1 | binding, competition with immobilised ligand | 1 µM | 60 |
| c1cncc(-c2cccc(Nc3nccc(NC4CCCCC4)n3)c2)c1 | binding, competition with immobilised ligand | 10 µM | 100 |
| O=C(c1ccc(Nc2ncc(Cl)c(-c3cc4ccccc4s3)n2)cc1)N1CCC(N2CCCC2)CC1 | binding, competition with immobilised ligand | 1 µM | 49 |
| N[C@H]1CCN(c2nccc(-c3cnn4ncccc34)n2)C1 | binding | 1 µM | 100 |
| C[C@@H](c1ccc(-n2cnc3c(N)ncnc32)cc1)N1CCc2nn(C)c(Cc3ccccc3)c2C1=O | binding, competition with immobilised ligand | 0.1 µM | 69 |
| COc1cnc(Nc2cccc(S(N)(=O)=O)c2)nc1N1CCN(c2ccccc2)C(=O)C1 | binding, competition with immobilised ligand | 1 µM | 100 |
| C[C@@H]1CN(c2cc(-c3nn(C)c4ccc(OC5(C)CC5)cc34)ncn2)C[C@H](C)O1 | cell-free assay, competition with immobilised ligand | 1 µM | 99 |
| O=C(NCC1CCOCC1)c1n[nH]cc1NC(=O)c1c(F)cccc1F | binding, competition with immobilised ligand | 1 µM | 97 |
| N#CC1(c2ccccn2)CCN(Cc2cc(C(=O)N3CCCC3)c(=O)n3ccccc23)CC1 | cell-free assay, competition with immobilised ligand | 1 µM | 100 |
| COc1ccnn2ncc(-c3ccnc(N(C)C)n3)c12 | binding | 1 µM | 93 |
| O=C(c1ccc(Nc2ncc(Cl)c(-c3ccc(Cl)s3)n2)cc1)N1CCC(N2CCCC2)CC1 | binding, competition with immobilised ligand | 1 µM | 56 |
| CN(C)C(=O)Cn1cc(-c2nc(C3(c4ccc(-c5cnc(N)nc5)cc4)CC3)no2)cn1 | cell-free assay, competition with immobilised ligand | 1 µM | 92 |
| F[C@@H]1CCN(c2nccc(-c3cnn4ncccc34)n2)C1 | binding | 1 µM | 100 |
| Cn1cc(Cl)c2c(Oc3c(F)cc(Nc4cc(Cl)nc(N)n4)cc3F)ccnc21 | cell-free assay, competition with immobilised ligand | 0.1 µM | 96 |
| CN(C)c1ncc(F)c(-c2cnn3ncccc23)n1 | binding | 1 µM | 100 |
| CCOC(=O)c1cc2cc(-c3cc(C(=O)NCc4ccc(C(=O)O)cc4)nn3C)ccc2[nH]1 | cell-free assay, competition with immobilised ligand | 0.1 µM | 97 |
| C[C@@H]1CCN(c2nccc(-c3cnn4ncccc34)n2)C1 | binding | 1 µM | 84 |
| CN(C)C(=O)Cn1cc(-c2nc([C@@](C)(c3ccc(-c4cnc(N)nc4)cc3)C3CC3)no2)cn1 | cell-free assay, competition with immobilised ligand | 1 µM | 98 |
| CN(CCCC(F)(F)F)c1nccc(-c2cnn3ncccc23)n1 | binding | 1 µM | 96 |
